The term IC50 denotes the concentration at which inhibition is half-maximal. Usually MIC stands for the lowest concentration found to suppress growth. High values mean a less susceptible organism, low ones a more susceptible organism.

≈ marks a conversion by molar mass, not a printed value. Calls of active or inactive are those of the source. The rule behind the calls is not given here. Bounds are passed on as bounds.

A short description of test [1]: Cytotoxicity against human RPMI 8226/s cells after 72 hrs by fluorometric microculture cytotoxicity assay. Format: functional, cell-based. The note with it: RPMI8226/S. The gist of the method: (§1)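 FMCA method: compounds dissolved in 10% DMSO were tested at 10 concentrations, 0.15625–80 μM, each in triplicate. Plates included solvent, medium, Triton X-100 and PBS controls. Cells were exposed for 72 h, washed with PBS, and incubated with FDA for 40 min. Fluorescence, proportional to living cells, gave a survival index at each concentration. Values are mean ± SEM of triplicates, fitted by nonlinear regression.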

The nature of test [2]: Cytotoxicity against human CEM/s cells after 72 hrs by fluorometric microculture cytotoxicity assay. Format: functional, cell-based. Put shortly: as §1
Test [3] relates to Bacteroides fragilis. Kind of test: Antibacterial activity against Bacteroides fragilis DSM 2151 by standard broth microdilution technique. Format: functional. The gist of the method: (§2)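 Strains kept at -80 °C and grown on blood agar at 35 °C for 24 h before testing. DMSO stocks were serially 2-fold diluted in reduced Wilkins-Chalgren broth to final 0.125–32 μg/mL. Colony suspension was set to 0.5 McFarland and diluted 1:10 (~1.5 × 10⁷ CFU/mL); 10 μL was added per well, in triplicate. Incubated anaerobically at 35 °C for 48 h. MIC was the lowest concentration without visible growth. Tests were repeated at least once.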
A general note: Broth dilution looks for growth in wells or tubes with falling amounts of substance.

Test [4] has as its system Staphylococcus aureus. The experiment in a line: Antibacterial activity against Staphylococcus aureus ATCC 25923 by standard broth microdilution technique. Format: functional. The gist of the method:
(§3)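 Exponential-phase cultures were diluted to a final inoculum of 1 × 10⁶ CFU/mL and mixed 1:1 with serial dilutions made in double-distilled water. Medium was 2% bactopeptone water for S. aureus, E. coli and P. aeruginosa, and brain heart infusion broth for E. faecalis and S. pyogenes. Incubated at 37 °C overnight. MIC was the lowest concentration without visible growth. Gentamycin served as internal control.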

In test [5] the test system is Pseudomonas aeruginosa. The experiment in a line: Antibacterial activity against Pseudomonas aeruginosa ATCC 27853 by standard broth microdilution technique. The class given is functional. Put shortly: as §3
Test [6] relates to Bacteroides thetaiotaomicron. The experiment in a line: Antibacterial activity against Bacteroides thetaiotaomicron DSM 2255 by standard broth microdilution technique. Format: functional. Put shortly:
as §2

In test [7] the test system is Streptococcus pyogenes. The experiment in a line: Antibacterial activity against Streptococcus pyogenes ATCC 19615 by standard broth microdilution technique. Format: functional. Put shortly:
as §3

The subject of test [8] is Escherichia coli. The experiment in a line: Antibacterial activity against Escherichia coli ATCC 25922 by standard broth microdilution technique. The class given is functional. Put shortly:
as §3

Test [9] relates to Enterococcus faecalis. The experiment in a line: Antibacterial activity against Enterococcus faecalis by standard broth microdilution technique. The class given is functional. Put shortly: as §3
The subject of test [10] is ACHN. The experiment in a line: (§4) Cytotoxicity against multidrug-resistant human ACHN cells after 72 hrs by fluorometric microculture cytotoxicity assay. Format: functional, cell-based. Put shortly: as §1
The test system of test [11] is Mycobacterium tuberculosis. Kind of test: Antibacterial activity against Mycobacterium tuberculosis by standard broth microdilution technique. The class given is functional.
Test [12] concerns U-937/GTB. Kind of test: Cytotoxicity against human U937 GTB cells after 72 hrs by fluorometric microculture cytotoxicity assay. Format: functional, cell-based. The gist of the method:
as §1

Test [13] relates to L1210. Kind of test: Cytotoxicity against mouse L1210 cells. Format: functional, cell-based.
Test [14] deals with ACHN. The test is described as §4. The class given is functional, cell-based. Put shortly: as §1
This is another data set of the same source.

Test [15] has as its system CEM/s. The experiment in a line: Cytotoxicity against human CEM/s cells at 80 uM after 72 hrs by fluorometric microculture cytotoxicity assay. Format: functional, cell-based. The gist of the method: as §1
Test [16] deals with U-937/GTB. The experiment in a line: Cytotoxicity against human U937 GTB cells at 80 uM after 72 hrs by fluorometric microculture cytotoxicity assay. The class given is functional, cell-based. The gist of the method: as §1
Test [17] is filed under the species Homo sapiens. Kind of test: Cytotoxicity against human RPMI 8226/s cells at 80 uM after 72 hrs by fluorometric microculture cytotoxicity assay. The class given is functional, cell-based. The gist of the method:
as §1

For `CC(=O)O[C@H]1C(=O)[C@@]2(C)[C@H]([C@H](OC(=O)c3ccccc3)[C@]3(O)C[C@H](OC(=O)[C@H](O)[C@@H](NC(=O)c4ccccc4)c4ccccc4)C(C)=C1C3(C)C)[C@]1(OC(C)=O)CO[C@@H]1C[C@@H]2O` [PACLITAXEL], the IC50 in test [1] and in [2] was 0.007 µM each time.

For `C=C1CC[C@H]2C(C)(C)CCC[C@]2(C)[C@H]1CC/C(C)=C/Cn1c[n+](C)c2nc[n-]/c(=N\OC)c21`, the MIC in test [3] is 4 µg/mL (≈ 8.86 µM); in test [4], 2 µg/mL (≈ 4.43 µM); in test [5], 32 µg/mL (≈ 70.8 µM); in test [6], 4 µg/mL (≈ 8.86 µM); in test [7], 2 µg/mL (≈ 4.43 µM); in test [8] it was 8 µg/mL (≈ 17.7 µM). The MIC in [9] was 8 µg/mL (≈ 17.7 µM); in [11], above 6.25 µg/mL. For the same compound, the IC50 in test [1] turned out to be 0.2 µM; in test [2], 2.33 µM; in [10], 8.01 µM; in [12], 1.03 µM.

`C/C(=C\Cn1c[n+](C)c2ncnc(N)c21)CC[C@@]1(C)[C@H](C)CC[C@@]2(C)C(COC(=O)c3cc(Br)c[nH]3)=CCC[C@@H]12` showed an IC50 in [13] of 4.8 µM.

Turning to `C=C1CC[C@H]2C(C)(C)CCC[C@]2(C)[C@H]1CC/C(C)=C/Cn1c[n+](C)c2ncnc(N)c21.[Cl-]`, the minimum inhibitory concentration (MIC) in test [3] came out at 16 µg/mL; in test [4] it was 1 µg/mL; in test [5], 16 µg/mL; in [6] it was 8 µg/mL; in test [7], 2 µg/mL; in [8] it was 8 µg/mL. The values for the MIC in [9] and in test [11] were 8 µg/mL and above 6.25 µg/mL, respectively. The IC50 in test [1] was 3.7 µM; in [2], 4.68 µM; in test [10], 25 µM; in test [12] it was 5.59 µM.

With `CO[C@H]1/C=C/O[C@@]2(C)Oc3c(C)c(O)c4c(O)c(c(/C=N/N5CCN(C)CC5)c(O)c4c3C2=O)NC(=O)/C(C)=C\C=C\[C@H](C)[C@H](O)[C@@H](C)[C@@H](O)[C@@H](C)[C@H](OC(C)=O)[C@@H]1C` [RIFAMPIN], the lowest concentration to inhibit growth in test [11] (MIC) was 0.25 µg/mL (≈ 0.304 µM).

As to `C=C1CC[C@H]2C(C)(C)CCC[C@]2(C)[C@H]1CC/C(C)=C/Cn1c[n+](C)c2nc[n-]/c(=N\OC(C)(C)C)c21`, the MIC was found to be 4 µg/mL (≈ 8.1 µM) in [3]; 6 µg/mL (≈ 12.2 µM) in [4]; 4 µg/mL (≈ 8.1 µM) in test [6]; 32 µg/mL (≈ 64.8 µM) in test [8]; 3.13 µg/mL (≈ 6.34 µM) in [11]. The outcome in test [14], in [15], in [16] and in [17] was inactive. The IC50 in [1], in [2], in test [10] and in test [12] was above 80 µM each time.

`COc1cccc2c1C(=O)c1c(O)c3c(c(O)c1C2=O)C[C@@](O)(C(=O)CO)C[C@@H]3O[C@H]1C[C@H](N)[C@H](O)[C@H](C)O1` [DOXORUBICIN]: the results for the IC50 in test [1] and in test [2] were 0.13 µM and 0.18 µM, respectively.

Regarding `Cc1ncc([N+](=O)[O-])n1CCO` [METRONIDAZOLE], the MIC in test [3] was 0.5 µg/mL (≈ 2.92 µM); in test [6] it was 1 µg/mL (≈ 5.84 µM).

The values above are taken from ChEMBL document CHEMBL1157292, “(+)-agelasine D: improved synthesis and evaluation of antibacterial and cytotoxic activities” (J Nat Prod, 2006).
